Compound activity (PubChem BioAssay)
Lmaj promast: reduces viability of Leishmania major promastigotes | resazurin fluorescence viability | inhibition, % at 10 µM | actives 9% (n = 200,000); in the data active means inhibition above about 50%;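 further: promastigotes grown with compound for 44 hours at 28 °C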
Dynein transport: dynein cargo transport inhibition; actives 0.47% (n = 220,000); AID 1381; 3617.4 mouse cells, GR-EGFP nuclear translocation imaging; test concentration mostly 20 µM; stimulated with dexamethasone, 1 µM; active compounds read low; z-score, hits read low;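 active means plate z-score of nuclear minus cytoplasmic receptor signal below a set negative limit, without overly bright fluorescence or cell loss, cut at about -3.5 in these data, passing the limit was not always enough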;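 further: z-score of nuclear minus cytoplasmic ring GR-EGFP intensity difference per well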
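Buffer or medium: tetracycline-free induction medium containing charcoal-stripped FBS / Reagent: dexamethasone agonist, 1.0 µM final, for 30 min / Technique: automated 10x imaging of fixed Hoechst-stained cells / Times: induction 48 h, compound 1 h, agonist 30 min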
HSV augment: HSV replication enhancement | HSV replication augmentation in cells, fold increase | maximum fold increase | actives 0.005% (n = 220,000) | AID 1956; in the data active means maximum fold increase above about 1.5; tested in PC3 cells
bCat nuc transl: beta-catenin nuclear translocation modulation. actives 0.3% (n = 190,000). nuclear translocation activity, % at 5 µM. AID 1665. HeLa beta-catenin nuclear translocation, immunofluorescence imaging;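 active means nuclear translocation activity above 50% at 5 µM, with a well cell count of 50 or more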;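 further: per-cell ratio of nuclear to cytoplasmic median beta-catenin stain intensity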
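Test system: human HeLa cell line; Doses: 5 µM primary, 0.02–20 µM confirmation; Incubation: 24 h compound exposure, 37°C; Detection: beta-catenin immunofluorescence imaging with DAPI; Read-out: beta-catenin nuclear/cytoplasmic ratio, % activation.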
MT stabilizer: microtubule stabilizers in HeLa cells; actives 0.83% (n = 200,000); % tubulin-high responders, % at 10 µM; HeLa tubulin immunostaining HCS, 24 h; share of cells brighter than vehicle mean+2SD; AID 2205;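 active means plate Z-score above 3 for both tubulin-high and condensed-nucleus cell shares, with cell loss under 80%, at 10 µM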;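 further: anti alpha tubulin signal scored within the nucleus-defined area of each cell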
Of the large screens only hits and unclear results are named; the others gave an inactive call. Shown are actives, neighbours in structure and some others; about 8.9% of the full set was active somewhere.

CC(=O)Nc1sc(N/N=C/c2ccccc2)nc1-c1ccc(C)cc1	none (no result: Lmaj promast, MT stabilizer)
C=CCc1cccc(C2Nc3ccccc3C(=O)N2O)c1O (centres undefined)	none
O=C(N/N=C/c1oc(O)c2ccccc12)c1ccccc1O	none
Cc1cccc(S(=O)(=O)c2c(N)n(/N=C/c3ccccc3)c3nc4ccccc4nc23)c1	none (no result: bCat nuc transl)
COc1cc(/C=C/C(=O)OCC(=O)NC(=O)NC(C)C)ccc1OCC#N	none
CN1CC(=O)N(CC(=O)Nc2cccc(S(=O)(=O)N3CCOCC3)c2)C1=O	none
COc1ccccc1N1CCN(C(=O)c2cc(-c3cccs3)on2)CC1	none
CC1=CC(=O)C(C(C)C)=C/C1=N\OC(=O)c1cccc2nc(C)oc12	Lmaj promast 95.5, HSV augment inconclusive
COc1ccc(OC(=O)C2CC(=O)N(c3ccc(C)cc3)C2)cc1 (centres undefined)	none
CC1(C)CC(O)(CCNCc2ccc3c(c2)OCO3)CCO1 (centres undefined)	Lmaj promast 83
Cc1c(C(=O)/C=C/N(C)C)nnn1-c1ccc(F)c(Cl)c1	none (no result: Lmaj promast, MT stabilizer)
Cc1cccnc1NC1CCCCC1	none
CCNc1nc(Oc2ccc(Cl)cc2Cl)cc(C(F)(F)F)n1	none
CCCCC(CC)CNS(=O)(=O)c1ccc2c(c1)CCN2C(=O)CCC(=O)O (centres undefined)	none
Cc1ccc(S(=O)(=O)N(Cc2ccccc2)Cc2ccco2)cc1	Lmaj promast 88.4
Cc1ccc(NC(=O)c2cccs2)cc1S(=O)(=O)Nc1cccc(Cl)c1	Lmaj promast 51
Oc1c(Br)cc(Br)cc1/C=N/N1CCN(Cc2ccccc2)CC1	none
COc1cc(OC)cc(C(=O)Nc2c(C)nn(-c3ccccc3)c2C)c1	MT stabilizer 13
COc1ccc(C)cc1NC(=O)COC(=O)c1ccc(OCc2ccc(Cl)cc2Cl)c(OC)c1	none
Cc1cc(C(=O)N/N=C2\CCCc3ccccc32)c(C)o1	none
COCc1[nH]nc2c1C(c1ccsc1)C(C#N)=C(N)O2 (centres undefined)	none
Cn1c(NCc2cccc(Br)c2)nc2ccccc21	Lmaj promast 61
O=c1cc(Nc2ccc3c(c2)OCO3)[nH]c(=O)n1-c1ccc(Br)cc1	Lmaj promast 99
CCNC(=O)c1ccc(C23CC4CC(CC(C4)C2)C3)o1	Lmaj promast 89
Cc1nc2ccccn2c1C(=O)/C=C/c1ccc(F)cc1	Lmaj promast 86.3
CCN1CCN(CC(O)COCc2ccccc2)CC1 (centres undefined)	none
CCOC(=O)C1CCN(CCC(=O)Nc2cccc(Cl)c2)CC1	Lmaj promast 93
FC(F)(F)c1cccc(N2CCN(C(=S)NC3CCCC3)CC2)c1	none
COC(=O)C1=C(Nc2ccccc2NS(=O)(=O)c2ccc(C(F)(F)F)cc2Cl)CSC1	none (no result: Lmaj promast, MT stabilizer)
O=c1c2c3nc4ccccc4nc3n(-c3cccc(F)c3)c2ncn1Cc1ccc2c(c1)OCO2	none (no result: Lmaj promast, Dynein transport, HSV augment, MT stabilizer)
Nc1nc(SCC(=O)Nc2cccc(Oc3ccccc3)c2)n[nH]1	Lmaj promast 56
Cc1cc(OCC(=O)N2CCCC2)ccc1Cl	none
CC(C)N(c1ccccc1)c1ccc(NC(=O)CCl)cc1	Lmaj promast 55
O=[N+]([O-])c1cc(CN2CCN(c3ccccc3)CC2)c(O)c2ncccc12	Lmaj promast 100
COc1ccc(NC(=O)CCC(=O)c2cccs2)cc1S(=O)(=O)Nc1ccc(Cl)cc1	MT stabilizer 17
Cc1cc(C)c(S(=O)(=O)Nc2ccc(-c3cn4ccccc4n3)cc2)c(C)c1	Lmaj promast 60.8
CCN(CC)S(=O)(=O)c1ccc(OC)c(NC(=S)Nc2cccc(C)c2)c1	Lmaj promast 98.3
CCN1CCN(Cc2c(O)ccc3c(=O)c(-c4ccccc4OC)coc23)CC1	none
COc1cc(-c2cc(C(=O)N3CCN(c4ccccn4)CC3)c3ccccc3n2)cc(OC)c1OC	none (no result: bCat nuc transl)
COc1ccc(CNC(=O)C/C(C)=N/NC(=O)COc2ccc(C)cc2Br)cc1	bCat nuc transl 146
O=C(CCN1CCc2ccccc2C1)Nc1ccc2c(c1)OCO2	none (no result: bCat nuc transl)
Cc1ccc(CSc2nc3ccsc3c(=O)n2Cc2ccccn2)cc1	Lmaj promast 67.0
Cc1cccc(CN(C(=S)Nc2c(C)cccc2C)c2cccnc2)c1	Lmaj promast 86.8
CN1CCN(CC(O)COc2ccc(C34CC5CC(CC(C5)C3)C4)cc2)CC1 (centres undefined)	Lmaj promast 100
COc1ccccc1/C=C/C(=O)N1CCC(c2ccccc2)C1 (centres undefined)	none
COc1ccc(-c2[nH]ncc2N=Nc2cc(C)cc(C)c2)cc1	MT stabilizer 16
Cc1nnc(SCC(=O)NC2CCS(=O)(=O)C2)n1Cc1ccccc1 (centres undefined)	none
COc1cc(CCC(=O)OCC(=O)NCc2ccccc2)cc(OC)c1OC	none
Cc1cc(NC(=O)Cn2cc([N+](=O)[O-])cn2)n(Cc2ccc(F)cc2)n1	none
COc1ccc(NC(=O)c2ccco2)cc1NC(=O)c1cccs1	none
CNc1ccc(Br)cc(C(=O)/C=C/c2ccc(Cl)cc2Cl)c1=O	Lmaj promast 99, MT stabilizer 9.3
O=C(CC1SC(=Nc2ccc(OC(F)F)cc2)N(CCC2=CCCCC2)C1=O)Nc1ccccc1F (centres undefined)	Lmaj promast 96
CCC(=O)Nc1ccccc1C(=O)N1CCOCC1	none
CN1CCCC(C#CC(O)(c2ccccc2)c2ccccc2)C1 (centres undefined)	Lmaj promast 78
COc1ccccc1OCC(=O)Nc1cc(S(=O)(=O)N2CCCCC2)ccc1N1CCCCC1	Lmaj promast 98
Cc1ccc(C)c(NC(=S)N(Cc2ccco2)C(C)c2cccs2)c1 (centres undefined)	Lmaj promast 63
COc1ccccc1/C=N/NC(=O)CSc1cc(C)nc2ccccc12	MT stabilizer 27
CCN(CC)S(=O)(=O)c1cccc(-c2nnc(SCC(=O)NC)n2N)c1	none
O=S(=O)(NCC(c1cccnc1)N1CCOCC1)c1ccc(Cl)cc1 (centres undefined)	none
FC(F)(F)c1cccc(N2CCN(C(=S)NC3CCCCC3)CC2)c1	Lmaj promast 97
CCNCc1ccc(OCc2cccs2)c(OCC)c1	Lmaj promast 53.8
COc1ccccc1CN(Cc1nc2ccccc2c(=O)[nH]1)C(=O)Nc1cccc(C)c1	Lmaj promast 86 (no result: bCat nuc transl)
COc1ccc2nc(C)cc(SCC(=O)N/N=C/c3ccc(O)cc3O)c2c1	Lmaj promast 98
Cn1c(=NC(=O)c2ccc(S(=O)(=O)N3CCCc4ccccc43)cc2)sc2cc(S(C)(=O)=O)ccc21	Lmaj promast 99
CCOC(=O)CSC1=NN2CCS(=O)(=O)N=C2S1	none
CCC(C)[C@H](NC(=O)NCCC1=CCCCC1)C(=O)OC (some centres undefined)	none (no result: Lmaj promast, MT stabilizer)
CCN1CCN(c2nc(-c3ccncc3)nc3ccccc23)CC1	Lmaj promast 100 (no result: HSV augment)
Cc1ccc(CN2C(=O)CSc3ccc(C(=O)NCCN4CCOCC4)cc32)cc1	none (no result: bCat nuc transl)
